Results from ChEMBL document CHEMBL1142454, “Synthesis and evaluation of novel 4-amino-4,6-androstadiene-3,17-dione: an analog of formestane” (2008).

How the values were obtained:
Set-up in all cases: scale not given: the % may be the effect or the level left
[1] = test system: A549; assay: Antitumor activity against human A549/ATCC cells assessed as reduction of cell growth at 10 uM after 48 hrs by SRB assay; format: functional
Method in brief: (§1)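 NCI 60-cell-line primary screen, single dose 10^-5 M (final). Cells grown in RPMI 1640 with 5% FBS and 2 mM L-glutamine, seeded at 5000–40,000 cells/well and preincubated 24 h at 37 °C, 5% CO2. Compound is dissolved in DMSO, diluted in medium with gentamicin, and exposed 48 h. Cells are fixed with 10% TCA (final) and stained with 0.4% SRB; absorbance is read at 515 nm. Readout is growth percentage.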

[2] = test system: DU-145; assay: Antitumor activity against human DU145 cells assessed as reduction of cell growth at 10 uM after 48 hrs by SRB assay; format: functional; method in brief: as §1
[3] = test system: OVCAR-4; assay: Antitumor activity against human OVCAR4 cells assessed as reduction of cell growth at 10 uM after 48 hrs by SRB assay; format: functional; method in brief: as §1
[4] = test system: TK-10; assay: Antitumor activity against human TK-10 cells assessed as reduction of cell growth at 10 uM after 48 hrs by SRB assay; format: functional
Method in brief: (§2)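 NCI-60 one-dose primary screen at 10^-5 M final. Cells grown in RPMI 1640 with 5% FBS and 2 mM L-glutamine, plated at 5000–40,000 cells/well and preincubated 24 h at 37 °C, 5% CO2. Drug stocks in DMSO, diluted in medium with gentamicin. Exposure 48 h, then fixed in situ with TCA (10% final) for 60 min at 4 °C. Stained with 0.4% SRB in 1% acetic acid, bound dye solubilized in 10 mM trizma base, absorbance read at 515 nm. Reported as mean growth percent; negative values indicate cell kill.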

[5] = test system: OVCAR-5; assay: Antitumor activity against human OVCAR5 cells assessed as reduction of cell growth at 10 uM after 48 hrs by SRB assay; format: functional; method in brief: as §1
[6] = test system: Malme-3M; assay: Antitumor activity against human MALME-3M cells assessed as reduction of cell growth at 10 uM after 48 hrs by SRB assay; format: functional; method in brief: as §1
[7] = test system: KM12; assay: Antitumor activity against human KM12 cells assessed as reduction of cell growth at 10 uM after 48 hrs by SRB assay; format: functional; method in brief: as §1
[8] = test system: HCT-15; assay: Antitumor activity against human HCT-15 cells assessed as reduction of cell growth at 10 uM after 48 hrs by SRB assay; format: functional; method in brief: as §1
[9] = test system: M14; assay: Antitumor activity against human M14 cells assessed as reduction of cell growth at 10 uM after 48 hrs by SRB assay; format: functional; method in brief: as §1
[10] = Antitumor activity against human 786-O cells assessed as reduction of cell growth at 10 uM after 48 hrs by SRB assay; format: functional, 786-0; method in brief: as §1
[11] = test system: SF-268; assay: Antitumor activity against human SF-268 cells assessed as reduction of cell growth at 10 uM after 48 hrs by SRB assay; format: functional; method in brief: as §1
[12] = test system: NCI-H226; assay: Antitumor activity against human NCI-H226 cells assessed as reduction of cell growth at 10 uM after 48 hrs by SRB assay; format: functional; method in brief: as §1
[13] = test system: HCC 2998; assay: Antitumor activity against human HCC2998 cells assessed as reduction of cell growth at 10 uM after 48 hrs by SRB assay; format: functional; method in brief: as §1
[14] = test system: OVCAR-8; assay: Antitumor activity against human OVCAR8 cells assessed as reduction of cell growth at 10 uM after 48 hrs by SRB assay; format: functional; method in brief: as §1
[15] = test system: SF-295; assay: Antitumor activity against human SF-295 cells assessed as reduction of cell growth at 10 uM after 48 hrs by SRB assay; format: functional; method in brief: as §1
[16] = test system: MCF7; assay: Antitumor activity against human doxorubicin-resistant MCF7 cells assessed as reduction of cell growth at 10 uM after 48 hrs by SRB assay; format: functional; method in brief: as §2
[17] = test system: EKVX; assay: Antitumor activity against human EKVX cells assessed as reduction of cell growth at 10 uM after 48 hrs by SRB assay; format: functional; method in brief: as §1
[18] = test system: HOP-92; assay: Antitumor activity against human HOP-92 cells assessed as reduction of cell growth at 10 uM after 48 hrs by SRB assay; format: functional; method in brief: as §1
[19] = test system: CCRF-CEM; assay: Antitumor activity against human CCRF-CEM cells assessed as reduction of cell growth at 10 uM after 48 hrs by SRB assay; format: functional; method in brief: as §1
[20] = test system: PC-3; assay: Antitumor activity against human PC-3 cells assessed as reduction of cell growth at 10 uM after 48 hrs by SRB assay; format: functional; method in brief: as §1
[21] = test system: UO-31; assay: Antitumor activity against human UO-31 cells assessed as reduction of cell growth at 10 uM after 48 hrs by SRB assay; format: functional; method in brief: as §2
[22] = test system: RPMI-8226; assay: Antitumor activity against human RPMI 8226 cells assessed as reduction of cell growth at 10 uM after 48 hrs by SRB assay; format: functional; method in brief: as §1

Structure (SMILES)	Activity [1]	Activity [2]	Activity [3]	Activity [4]	Activity [5]	Activity [6]	Activity [7]	Activity [8]	Activity [9]	Activity [10]	Activity [11]	Activity [12]	Activity [13]	Activity [14]	Activity [15]	Activity [16]	Activity [17]	Activity [18]	Activity [19]	Activity [21]	further results
CCOC1=C2CC[C@@H]3[C@H](CC[C@]4(C)C(=O)CC[C@@H]34)[C@@]2(C)CCC1=O	97.79%	123.2%	96.98%	100.6%	101.66%	87.47%	123.89%	110.45%	103.8%	103.4%	128.3%	98.58%	125.75%	98.96%	114%	97.45%	111.14%	92.93%	91.63%	85.82%	Activity [20]: 96.5%
C[C@]12CC[C@H]3[C@@H](CCC4=CC(=O)CC[C@@]43CF)[C@@H]1CCC2=O	99.26%	116.2%	98.85%	114.8%	118.37%	94.17%	117.01%	106.17%	102.8%	105.6%	109.8%	111.29%	139.86%	94.26%	106.3%	107.98%	94.85%	113.59%	88.21%	87.76%	–
C[C@]12CCC(=O)C(N)=C1C=C[C@@H]1[C@@H]2CC[C@]2(C)C(=O)CC[C@@H]12.Cl	103.34%	62.36%	61.98%	85.59%	107.69%	70.81%	39.52%	72.99%	79.51%	89.28%	89.03%	96.3%	96.01%	44.03%	105.1%	68.71%	97.99%	61.94%	6.62%	64.59%	Activity [22]: -18.11%; Activity [20]: 46.51%
C[C@]12CCC(=O)C(Oc3ccccc3)=C1CC[C@@H]1[C@@H]2CC[C@]2(C)C(=O)CC[C@@H]12	100.25%	107.32%	100.72%	122.99%	97.47%	120.52%	115.72%	94.74%	102.62%	100.78%	113.44%	96.55%	128.78%	93.48%	124.31%	90.34%	104.06%	87.06%	90.45%	76.98%	Activity [22]: 87.07%; Activity [20]: 89.25%
